Screening data from PubChem BioAssay.
Shown is part of a subset that was picked to be rich in hits.
Cl transport mod = KCC2 cotransporter modulators, thallium flux, primary screen, cell-based, HEK293 KCC2, FluoZin-2 fluorescence, MLSMR | B-score of Tl+ flux slope (higher = more flux/activation; lower = inhibition) at 10 µM | actives 2.2% (n = 190,000) | Solute carrier family 12 member 5 (Homo sapiens), Q9H2X9 | AID 1456, 2008 | KCC2 cells, thallium flux FluoZin-2 fluorescence;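 active = thallium flux slope and its plate-corrected score both differing from the plate sample mean at a set confidence after two filtering rounds, in either direction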;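 note: slope of fluorescence scaled to starting intensity during 10 to 20 s after thallium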
Target sequence (Q9H2X9 whole entry, looked up): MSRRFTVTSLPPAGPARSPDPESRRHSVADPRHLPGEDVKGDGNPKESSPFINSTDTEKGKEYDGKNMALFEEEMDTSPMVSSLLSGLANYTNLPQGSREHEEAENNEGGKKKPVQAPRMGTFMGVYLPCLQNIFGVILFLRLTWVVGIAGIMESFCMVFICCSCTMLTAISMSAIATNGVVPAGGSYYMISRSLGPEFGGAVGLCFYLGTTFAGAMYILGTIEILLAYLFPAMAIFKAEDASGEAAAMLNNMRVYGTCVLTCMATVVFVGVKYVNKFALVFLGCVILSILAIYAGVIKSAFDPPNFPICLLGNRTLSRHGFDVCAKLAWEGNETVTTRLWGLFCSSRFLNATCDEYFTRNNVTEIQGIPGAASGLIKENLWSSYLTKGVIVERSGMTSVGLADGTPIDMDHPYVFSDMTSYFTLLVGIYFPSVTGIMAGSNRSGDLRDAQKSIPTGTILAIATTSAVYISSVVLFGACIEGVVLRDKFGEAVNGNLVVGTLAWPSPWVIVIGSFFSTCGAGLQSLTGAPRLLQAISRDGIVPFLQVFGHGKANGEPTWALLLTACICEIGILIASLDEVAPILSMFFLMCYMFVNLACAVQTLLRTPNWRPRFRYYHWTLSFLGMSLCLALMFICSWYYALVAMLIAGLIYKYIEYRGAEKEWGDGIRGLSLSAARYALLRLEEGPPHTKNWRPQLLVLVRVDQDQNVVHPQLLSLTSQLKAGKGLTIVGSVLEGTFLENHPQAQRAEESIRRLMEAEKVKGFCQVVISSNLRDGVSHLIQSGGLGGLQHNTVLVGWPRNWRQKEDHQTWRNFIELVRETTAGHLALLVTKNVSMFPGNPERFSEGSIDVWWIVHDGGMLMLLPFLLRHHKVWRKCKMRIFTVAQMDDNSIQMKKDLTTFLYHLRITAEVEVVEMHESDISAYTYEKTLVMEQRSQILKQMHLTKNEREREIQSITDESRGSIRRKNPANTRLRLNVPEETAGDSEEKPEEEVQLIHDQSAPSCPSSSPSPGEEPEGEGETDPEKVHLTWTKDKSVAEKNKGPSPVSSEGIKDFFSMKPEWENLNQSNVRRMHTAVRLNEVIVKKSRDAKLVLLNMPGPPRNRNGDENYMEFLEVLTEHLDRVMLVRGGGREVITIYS
Dynein transport = inhibitors of GR-EGFP nuclear translocation, primary screen, dynein cargo transport inhibitor project, imaging, high-content, 3617.4 mouse cells | test concentration mostly 20 µM; stimulated with dexamethasone, 1 µM; active compounds read low | z-score, hits read low | AID 1381, 2008 | actives 0.47% (n = 220,000);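 active = plate z-score of nuclear minus cytoplasmic receptor signal below a set negative limit, without overly bright fluorescence or cell loss, cut at about -3.5 in these data, passing the limit was not always enough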;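 note: z-score of nuclear minus cytoplasmic ring GR-EGFP intensity difference per well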
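Schedule: 48 h induction, then 1 h compound, then 30 min agonist, 37 °C. Buffer or medium: tetracycline-free induction medium containing charcoal-stripped FBS. Reagent: 1.0 µM final dexamethasone stimulus. Evaluation: nuclear versus cytoplasmic GR-EGFP signal, averaged per well. Signal: high-content fluorescence imaging after fixation.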
pCIP destab = p/CIP-EGFP fusion destabilizers, primary screen, fluorescence, F442A cells; Q05BA5; 16 h; decrease of EGFP signal, % at 10 µM; actives 0.01% (n = 290,000); AID 1984, 2009;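 active = EGFP signal decrease of at least 30% at 10 µM or well 3 SD below plate mean, unless failing retest; inactive = the rest, including hits failing retest or dose response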
V-ATPase pH = regulators of yeast V-ATPase proton pumping, primary screen, pHLuorin cytosolic pH fluorescence | S. cerevisiae | response, % at 10 µM | actives 0.37% (n = 350,000); in the data active = response mostly above about 7.3%, no sharp cut-off; inactive = mostly below about 5.4%; note: actives read high
ABCB6 inh 2 = ABCB6 transporter inhibitors, primary screen, K562-ABCB6 cells, flow cytometry, MLPCN library; actives 0.19% (n = 360,000); ATP-binding cassette sub-family B member 6 (Homo sapiens), Q9NP58; K562-ABCB6 porphyrin accumulation, 1 h; active compounds read low; fluorescence ratio to DMSO, % at 10 µM; AID 602162, 2011;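 active = fluorescence ratio to DMSO below 75%, the collection mean minus 3 SD; inconclusive = too few cells collected in the well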;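 note: signal is porphyrin accumulated inside mitochondria; 100% equals median channel fluorescence of DMSO control wells; lower ratio means ABCB6 inhibition with less porphyrin fluorescence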
KCC2 sec1 = KCC2 modulators in sodium-free buffer, confirmation, cell-based, HEK293 KCC2, thallium flux, secondary assay. shares compounds with Cl transport mod. FluoZin2 fluorescence; active compounds read high. actives 15% (n = 3,700). normalised thallium flux (F/F0 slope) at 10 µM;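 active = thallium flux slope above the same plate's solvent-only control mean plus 3 SD; inconclusive = the two replicate wells disagree; inactive = no significant difference from solvent-only control wells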
KCC2 bumet counter = thallium flux persisting under bumetanide in KCC2 cells, confirmation, counter-screen for KCC2 modulator project, cell-based, HEK293 KCC2, FluoZin2, secondary assay 3 | shares compounds with Cl transport mod | normalized thallium flux at 10 µM | HEK293-KCC2 + bumetanide/ouabain; active compounds read high | actives 49% (n = 3,700);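 active = thallium entry rate above the same plate's blocked-transporter control wells by more than 3 SD; inconclusive = the two repeat wells disagree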;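 note: raw slope of fluorescence over initial fluorescence between 10 and 20 s after thallium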
KCC2 secondary2 = KCC2 modulators without ouabain present, confirmation, cell-based, HEK293 KCC2, thallium flux, FluoZin2, secondary assay 2 | shares compounds with Cl transport mod | thallium flux FluoZin2 fluorescence; actives lie on both sides; F/F0 rise rate, 10–20 s post-thallium | normalized thallium flux at 10 µM | actives 23% (n = 3,700);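 active = thallium flux slope more than 3 SD above or below the plate's solvent-only control mean, mostly below; inconclusive = the two repeat wells disagreed; inactive = no significant shift from solvent-only controls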;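 note: raw slope with 0.1% DMSO as baseline and bumetanide as block control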
HEK293 Tl flux = thallium flux modulation in parental HEK cells, confirmation, counter-screen for KCC2 modulator project, cell-based, counterscreen 1; AID 1716, 2009; shares compounds with Cl transport mod; actives 46% (n = 3,700); HEK293 parental cells, thallium flux FluoZin2, ouabain; baseline-ratio fluorescence slope, 10–20 s after thallium; thallium flux rate (normalised fluorescence) at 10 µM;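 active = thallium flux rate significantly above the same plate's solvent-only control wells, beyond their mean plus 3 SD; inconclusive = the two replicate wells gave conflicting results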
KCC2 ouabain = KCC2 inhibitors and activators, ouabain retest, confirmation, HEK-KCC2 cells. AID 1717, 2009. actives 48% (n = 3,700). HEK293-KCC2, thallium flux FluoZin2 fluorescence; bidirectional: low = inhibitor, high = activator. shares compounds with Cl transport mod. raw Tl+ flux slope (below DMSO = inhibition, above = activation) at 10 µM;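 active = thallium flux slope beyond 3 SD from same-plate DMSO control mean in most replicates, usually higher, sometimes lower; inconclusive = repeat tests gave conflicting results; inactive = no significant difference from controls in most replicates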;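 note: slope of initial-normalized fluorescence between seconds 10 and 20 after thallium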
HEK counter2 = native HEK Tl+ uptake effects, second counter-screen – HEK cells, counterscreen 2, counter-screen for KCC2 modulator project, confirmation; shares compounds with Cl transport mod; HEK293 parental, thallium flux FluoZin-2 fluorescence slope; thallium flux slope at 10 µM; actives 33% (n = 3,700); AID 1718, 2009;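 active = thallium flux slope above the same plate's solvent-control mean plus 3 SD in both duplicate wells; inconclusive = duplicate wells that disagreed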;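 note: run without ouabain in cells lacking the KCC2 cotransporter; slope of fluorescence scaled to its starting value between 10 and 20 s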
Active calls of the source: *; ? = inconclusive; / = not tested or not shown.

SMILES	Cl transport mod	Dynein transport	pCIP destab	V-ATPase pH	ABCB6 inh 2	KCC2 sec1	KCC2 bumet counter	KCC2 secondary2	HEK293 Tl flux	KCC2 ouabain	HEK counter2
Cc1sc2ncnc(SCC(=O)c3ccc(O)cc3O)c2c1C	102*	4.51	-12.0	-3.8	99.0	0.01*	0.087*	0.0756*	0.0764*	0.0781*	0.0552*
Cc1noc(C)c1CSc1ncnc2sc3c(c12)CCCCC3	77.7*	1.48	-11.2	-2.4	98.0	0.0329*	0.165*	?	0.0778*	0.112*	0.0277*
O=C1COC(c2ccccc2O)=NN1CCCl	/	/	/	-0.1	99.0	/	/	/	/	/	/
COCCN1C[C@@H](CO)O[C@@H](n2cnc3c(NC4CCC4)ncnc32)C1	/	/	/	/	96.0	/	/	/	/	/	/
COCc1nnc(NC(=O)CSc2ccccc2)s1	-4.81*	0.0832	-5.0	4.3	100.0	0.00803	0.00568	0.0365	0.0044	0.0212	0.0111
C=CCn1c(COc2ccccc2)nc2ccccc21	/	/	-12.1	-3.6	99.0	/	/	/	/	/	/
CCCCc1ccc(NC(=O)c2ccc(N(C)S(C)(=O)=O)cc2)cc1	0.593	0.923	-24.4	0.8	97.0	/	/	/	/	/	/
CN(CC(=O)Nc1c(Cl)cccc1Cl)C(=O)CCCN1C(=O)c2ccccc2C1=O	0.226	0.0609	0.3	-0.2	100.0	/	/	/	/	/	/
CC(C)N(c1ccccc1)c1ccc(NC(=O)[C@@H]2O[C@H](CO)[C@@H](O)[C@H]2O)cc1	/	/	/	/	92.0	/	/	/	/	/	/
O=C(CSc1nc2[nH]ncc2c(=O)[nH]1)NCCc1ccccc1	1.35	0.482	1.0	-1.1	101.0	/	/	/	/	/	/
O=C(O)CSc1ncnc2sc3c(c12)CCCC3	11.6*	2.6	3.3	2.9	92.0	0.00605	0.00651*	?	0.00993*	0.0176	0.00928
Cc1ccc(OCCC(=O)OCC(=O)N2c3ccccc3CC2C)cc1 (stereo not given)	-5.12*	-0.467	-3.2	-2.8	96.0	0.0077	0.00485	0.0246*	0.00724	0.0168*	0.00959
Cc1cccc(C)c1NC(=O)COC(=O)CCC(=O)c1cccs1	0.583	1.24	13.3	-0.8	92.0	/	/	/	/	/	/
O=C(O)c1sccc1OCc1ccccc1	1.05	0.821	-2.9	1.5	99.0	/	/	/	/	/	/
COC(=O)c1cccc(NC(=O)CCN2C(=O)NC(C)(C)C2=O)c1	/	/	/	0.8	102.0	/	/	/	/	/	/
O=C(C(=O)N1CCN(c2ccc(F)cc2)CC1)c1c[nH]c2ccccc12	-3.54*	3.12	-4.2	1.8	103.0	0.00647	0.00477	0.0249*	0.0079	?	0.0107
Cc1nc2[nH]c(=O)c3c(n2n1)NC1=C(C(=O)CC(C)(C)C1)C3c1ccc(F)cc1 (stereo not given)	/	1.84	-8.7	-2.5	102.0	0.00596	0.00456	0.0304	0.0068	0.0184	0.0101
CCNC(=S)NN=C1c2ccccc2-c2ccccc21	33.8*	-0.765	7.8	-1.2	96.0	0.0178*	0.0506*	0.0333	0.0672*	0.0469*	0.0163*
COc1ccc(CN2C3CCCC2CC(NC(=O)Nc2ccccc2C)C3)cc1 (stereo not given)	2.55*	1.89	-7.4	-2.1	97.0	0.00639	0.00457	0.0273	?	0.0174	0.01
CC1=C(C(=O)Nc2ccccn2)C(c2ccc3c(c2)OCO3)C2=C(CC(C)(C)CC2=O)N1 (stereo not given)	0.0416	-0.359	9.8	2.1	97.0	/	/	/	/	/	/
CSC(=S)N/N=C/c1ccc(Br)cc1	67.7*	1.87	-3.2	2.3	101.0	0.0264*	0.0877*	0.0479*	0.0374*	0.0464*	0.0384*
COc1ccc(Cl)cc1NC(=O)CSc1nc(Nc2ccccc2)nc(N2CCOCC2)n1	/	/	-14.6	0.5	98.0	/	/	/	/	/	/
N#CC1=C(N)N=C(SCc2ccccc2)C(C(N)=O)C12CCCCC2 (stereo not given)	-5.54*	-1.06	14.4	-0.5	105.0	0.00698	0.0094*	?	0.00758	0.0145*	0.00999
O=C(CSc1nnc(-c2ccco2)n1Cc1ccccc1)c1ccc(F)cc1	-6.14*	0.0602	-19.5	-2.7	96.0	0.00592	?	0.0214*	0.00545*	0.0124*	?
O=[N+]([O-])c1ccccc1/C=C/C=N/n1c(-c2ccccc2)n[nH]c1=S	9.28*	1.33	-0.1	5.0	103.0	0.0128*	0.0949*	0.0331	0.0112*	0.0409*	0.0118*
SMILES	Cl transport mod	Dynein transport	pCIP destab	V-ATPase pH	ABCB6 inh 2	KCC2 sec1	KCC2 bumet counter	KCC2 secondary2	HEK293 Tl flux	KCC2 ouabain	HEK counter2
S=c1[nH]nc(-c2ccco2)n1/N=C/c1ccccc1Cl	10.4*	-0.37	-15.3	-2.3	104.0	0.0118*	0.0363*	0.0369	0.0181*	0.0411*	0.0122*
O=C(Nc1nnc(-c2cccs2)o1)c1cc(-c2ccccc2)nc2ccccc12	68.5*	-0.367	-5.7	4.1	94.0	0.0163*	0.0781*	0.037	0.043*	0.061*	0.0149*
COc1cc2c(cc1OC)C(C)=NC1(CCCCC1)C2	0.651	-0.786	-3.6	-1.9	97.0	/	/	/	/	/	/
C=C(C)CNC(=S)N/N=C/c1ccco1	2.73	0.294	-8.1	0.0	90.0	/	/	/	/	/	/
O=C(NC(=S)N(CC1CCC1)CC1CCCO1)c1cccc([N+](=O)[O-])c1 (stereo not given)	98.6*	0.775	-13.9	1.3	96.0	0.0435*	0.0895*	0.0447*	0.0774*	0.0755*	0.0315*
Cc1nc(C(=O)NNC(=O)c2ccc(C(F)(F)F)cc2)cs1	5.09*	-0.447	13.3	0.1	95.0	0.0092	0.0199*	0.029	0.0104*	?	?
